Results reported in ChEMBL document CHEMBL1128365, “S-(5'-deoxy-5'-adenosyl)-1-aminoxy-4-(methylsulfonio)-2-cyclopentene (AdoMao): an irreversible inhibitor of S-adenosylmethionine decarboxylase with potent in vitro antitrypanosomal activity” (J Med Chem, 1995).
Blank lines part the entries; values can stand above or below the compound they belong to.

Tests used:
[1] = test system: HL-60; assay: Polyamine levels in cultured HL60 cells on S-Adenosyl-methionine decarboxylase at the concentration of 0.1 uM; assay type: functional, Homo sapiens
Procedure, shortened: (§1)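 HL60 human promyelocytic leukemia cells exposed to inhibitor for 96 h, then sonicated. AdoMet-DC activity measured by the Anton and Kutny method. Intracellular putrescine, spermidine and spermine quantified by HPLC (Danzin method). Each value is the mean of two determinations.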

[2] = test system: HL-60; assay: Polyamine levels in cultured HL60 cells on spermine at the concentration of 10.0 uM; assay type: functional, Homo sapiens; procedure, shortened: as §1
[3] = test system: HL-60; assay: Polyamine levels in cultured HL60 cells on spermine at the concentration of 100.0 uM; assay type: functional, Homo sapiens; procedure, shortened: as §1
[4] = test system: HL-60; assay: Polyamine levels in cultured HL60 cells on spermine at the concentration of 50.0 uM; assay type: functional, Homo sapiens; procedure, shortened: as §1
[5] = test system: HL-60; assay: Polyamine levels in cultured HL60 cells on S-Adenosyl-methionine decarboxylase at the concentration of 1.0 uM; assay type: functional, Homo sapiens; procedure, shortened: as §1
[6] = test system: HL-60; assay: Polyamine levels in cultured HL60 cells on S-Adenosyl-methionine decarboxylase at the concentration of 10.0 uM; assay type: functional, Homo sapiens; procedure, shortened: as §1
[7] = test system: HL-60; assay: Polyamine levels in cultured HL60 cells on S-Adenosyl-methionine decarboxylase at the concentration of 100.0 uM; assay type: functional, Homo sapiens; procedure, shortened: as §1
[8] = test system: HL-60; assay: Polyamine levels in cultured HL60 cells on S-Adenosyl-methionine decarboxylase at the concentration of 50.0 uM; assay type: functional, Homo sapiens; procedure, shortened: as §1
[9] = test system: HL-60; assay: Polyamine levels in cultured HL60 cells on putrescine at the concentration of 0.1 uM; assay type: functional, Homo sapiens; procedure, shortened: as §1
[10] = test system: HL-60; assay: Polyamine levels in cultured HL60 cells on putrescine at the concentration of 1.0 uM; assay type: functional, Homo sapiens; procedure, shortened: as §1
[11] = test system: HL-60; assay: Polyamine levels in cultured HL60 cells on putrescine at the concentration of 10.0 uM; assay type: functional, Homo sapiens; procedure, shortened: as §1
[12] = test system: HL-60; assay: Polyamine levels in cultured HL60 cells on putrescine at the concentration of 100.0 uM; assay type: functional, Homo sapiens; procedure, shortened: as §1
[13] = test system: HL-60; assay: Polyamine levels in cultured HL60 cells on putrescine at the concentration of 50.0 uM; assay type: functional, Homo sapiens; procedure, shortened: as §1
[14] = test system: HL-60; assay: Polyamine levels in cultured HL60 cells on spermidine at the concentration of 0.1 uM; assay type: functional, Homo sapiens; procedure, shortened: as §1
[15] = test system: HL-60; assay: Polyamine levels in cultured HL60 cells on spermidine at the concentration of 1.0 uM; assay type: functional, Homo sapiens; procedure, shortened: as §1
[16] = test system: HL-60; assay: Polyamine levels in cultured HL60 cells on spermidine at the concentration of 10.0 uM; assay type: functional, Homo sapiens; procedure, shortened: as §1
[17] = test system: HL-60; assay: Polyamine levels in cultured HL60 cells on spermidine at the concentration of 100.0 uM; assay type: functional, Homo sapiens; procedure, shortened: as §1
[18] = test system: HL-60; assay: Polyamine levels in cultured HL60 cells on spermidine at the concentration of 50.0 uM; assay type: functional, Homo sapiens; procedure, shortened: as §1
[19] = test system: HL-60; assay: Polyamine levels in cultured HL60 cells on spermine at the concentration of 0.1 uM; assay type: functional, Homo sapiens; procedure, shortened: as §1
[20] = test system: HL-60; assay: Polyamine levels in cultured HL60 cells on spermine at the concentration of 1.0 uM; assay type: functional, Homo sapiens; procedure, shortened: as §1
[21] = target: T1, S-adenosylmethionine decarboxylase proenzyme (Homo sapiens, UniProt P17707); assay: (§2) Compound was evaluated for the inhibitor constant against human S-adenosyl-L-methionine decarboxylase
T1 sequence (P17707 whole entry): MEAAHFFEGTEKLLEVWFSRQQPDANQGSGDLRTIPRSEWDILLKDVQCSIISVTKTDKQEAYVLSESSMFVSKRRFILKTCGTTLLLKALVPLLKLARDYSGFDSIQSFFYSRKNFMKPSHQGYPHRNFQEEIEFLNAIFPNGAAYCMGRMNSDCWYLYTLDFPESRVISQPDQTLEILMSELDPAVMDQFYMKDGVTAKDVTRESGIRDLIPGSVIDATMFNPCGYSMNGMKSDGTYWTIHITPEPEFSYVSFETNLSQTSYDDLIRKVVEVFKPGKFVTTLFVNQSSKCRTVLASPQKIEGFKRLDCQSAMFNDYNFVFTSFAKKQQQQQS

[22] = target: T2, S-adenosylmethionine decarboxylase proenzyme (Homo sapiens) (UniProt P17707); assay: as §2
T2 sequence (whole entry): T1 sequence (P17707 whole entry)

[23] = test system: Trypanosoma brucei brucei; assay: Compound was evaluated for the inhibition of growth of Trypanosoma brucei; assay type: functional, organism-based
Procedure, shortened: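 T. brucei brucei bloodforms cultured in modified Iscove's medium, 3% CO2 in air, 37 °C, feeder layer-free. Inhibitor dissolved in medium; half the volume replaced daily with double-strength inhibitor. Growth read by daily cell counts, IC50 after 48 h. Alternatively: 24 h with inhibitor, wash, 24 h with 1.0 μCi [3H]hypoxanthine, filtration and scintillation counting. Mean of two determinations.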

[24] = test system: Trypanosoma brucei rhodesiense; assay: Compound was evaluated for the inhibition of growth of brucei rhodesiense (KETRI 243).; assay type: functional, organism-based
[25] = test system: Trypanosoma brucei rhodesiense; assay: Compound was evaluated for the percentage inhibition of growth of uM; assay type: functional
[26] = target: S-adenosylmethionine decarboxylase (Escherichia coli) (UniProt P0A7F6); assay: Compound was evaluated for the inhibitor against Escherichia coli S-adenosyl-L-methionine decarboxylase
[27] = target: T1, S-adenosylmethionine decarboxylase proenzyme; assay: (§3) compound was evaluated for the inhibitor constant against human S-adenosyl-L-methionine decarboxylase
[28] = target: T2, S-adenosylmethionine decarboxylase proenzyme (Homo sapiens); assay: as §3
[29] = target: S-adenosylmethionine decarboxylase (Escherichia coli) (UniProt P0A7F6); assay: compound was evaluated for the inhibitor against Escherichia coli S-adenosyl-L-methionine decarboxylase.

S-adenosylmethionine decarboxylase (Escherichia coli), sequence (P0A7F6 whole entry, looked up): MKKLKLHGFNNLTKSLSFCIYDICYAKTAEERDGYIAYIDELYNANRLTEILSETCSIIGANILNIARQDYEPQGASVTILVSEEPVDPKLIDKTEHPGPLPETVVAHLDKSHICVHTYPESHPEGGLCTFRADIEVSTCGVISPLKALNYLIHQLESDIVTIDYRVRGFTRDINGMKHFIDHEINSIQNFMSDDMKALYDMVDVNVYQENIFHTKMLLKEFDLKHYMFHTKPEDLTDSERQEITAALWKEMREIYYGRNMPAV

Ki [21]: 19.6 µM
kinact [22]: 0.115 min⁻¹
IC50 [23]: 0.9 µM
IC50 [24]: 10 µM
kinact [26]: 0.015 min⁻¹
SMILES: C[S+](C[C@H]1O[C@@H](n2cnc3c(N)ncnc32)[C@H](O)[C@@H]1O)C1C=CC(ON)C1.O=S(=O)(O)O.O=S(=O)([O-])O (stereo not given in full)
Activity [1]: 355 pmol/h/mg
Activity [2]: 31.6 nM/mg
Activity [3]: 27 nM/mg
Activity [4]: 28 nM/mg
Activity [5]: 347 pmol/h/mg
Activity [6]: 293 pmol/h/mg
Activity [7]: 489 pmol/h/mg
Activity [8]: 449 pmol/h/mg
Activity [9]: 0.71 nM/mg
Activity [10]: 0.94 nM/mg
Activity [11]: 0.71 nM/mg
Activity [12]: 0.94 nM/mg
Activity [13]: 0.79 nM/mg
Activity [14]: 7.9 nM/mg
Activity [15]: 10.1 nM/mg
Activity [16]: 8.4 nM/mg
Activity [17]: 16.1 nM/mg
Activity [18]: 11.2 nM/mg
Activity [19]: 30.4 nM/mg
Activity [20]: 38.1 nM/mg
Inhibition [25]: 49%

Ki [27]: 21.2 µM
kinact [28]: 0.079 min⁻¹
IC50 [23]: 10 µM
kinact [29]: 0.025 min⁻¹
SMILES: C[S+](C[C@H]1O[C@@H](n2cnc3c(N)ncnc32)[C@H](O)[C@@H]1O)[C@H]1C=C[C@H](ON)C1 (stereo not given in full)
